The values that follow come from PubChem BioAssay AID504679 (The Scripps Research Institute Molecular Screening Center, 2011).

Calls of active or inactive are those of the source.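 The calls were made as follows: active = IC50 of 10 µM or lower; inactive = IC50 above 10 µM.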 Where only a bound is given, the exact number is not on record here.

Broadly, the IC50 is the midpoint of a concentration-inhibition curve.

The assay has as its system E. coli V66 + T4 gene 2 phage, OD growth. The experiment in a line: RecBCD inhibition via phage-restricted bacterial growth – absorbance, V66 E. coli, dose response, counter-screen for AddAB inhibitor project, late-stage follow-up (AID 504679). A digest of the protocol:
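Test system: E. coli V66 bacteria; Probe or stimulus: gene 2 nonsense-mutant T4 bacteriophage at MOI 0.02; Schedule: 18 h phage exposure at 37 °C before reading; Technique: absorbance at 600 nm as bacterial growth measure; Read-out basis: percent inhibition versus ciprofloxacin and DMSO wells; Control set: Ciprofloxacin-treated wells and DMSO-only wells.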
(In general: A counterscreen serves to expose hits that act by an unwanted route or on another target.)
Consider `O=C(OCC(=O)c1cccs1)c1ccc([N+](=O)[O-])o1`, for which the IC50 was > 119 µM (inactive).

On to `O=C(Nc1cccc(NC(=O)c2ccccc2Cl)c1)c1ccc([N+](=O)[O-])o1`, for which the IC50 was > 119 µM (inactive).

Turning to `O=C(Nc1ccc(N2CCOCC2)cc1)c1ccc([N+](=O)[O-])o1`, the IC50 was > 119 µM (inactive).

Consider `N#Cc1c(NC(=O)c2ccc([N+](=O)[O-])o2)sc2c1CCC2`, for which the IC50 was > 119 µM (inactive).

As to `CC(=O)Nc1ccc2nc(NC(=O)c3ccc([N+](=O)[O-])o3)sc2c1`, the IC50 is > 119 µM (inactive).

Turning to `O=C(Nc1ncccn1)c1ccc([N+](=O)[O-])o1`, the IC50 was > 119 µM (inactive).

Regarding `C=CCn1c(Sc2ncc([N+](=O)[O-])s2)n[nH]c1=O`, the IC50 is 46.5 µM (inactive).

`Cc1ccc2nc(/C(C#N)=C\c3ccc([N+](=O)[O-])o3)[nH]c2c1`: the IC50 is > 119 µM (inactive).

Consider `CCn1cc(C(=O)O)c(=O)c2cnc(N3CCN(C(=S)Nc4ccccc4C(F)(F)F)CC3)nc21`, for which the IC50 is 103 µM (inactive).

In the case of `O=C(NCc1cccnc1)c1ccc([N+](=O)[O-])o1`, the IC50 was 93.8 µM (inactive).

In the case of `Cc1cccnc1NC(=O)c1ccc([N+](=O)[O-])o1`, the IC50 is > 119 µM (inactive).

Consider `NC(=O)c1ccsc1NC(=O)COC(=O)c1ccc([N+](=O)[O-])o1`, for which the IC50 was > 119 µM (inactive).
